Reference: ChEMBL document CHEMBL3875200, “Bivalent SIRT1 inhibitors” (Bioorg Med Chem Lett, 2017)
Calls of active or inactive are those of the source. No cut-off for these calls is given here.

How the values were obtained:
[1] = biological target: T1, NAD-dependent protein deacetylase sirtuin-1 (Homo sapiens, UniProt Q96EB6); test: Inhibition of recombinant human His6/GST-tagged SIRT1 expressed in Escherichia coli assessed as reduction in H2N-HK-[Nepsilon-acetyl-lysine]-LM-COOH deacetylation measured after 10 mins in presence of beta-NAD+ by RP-HPLC assay
T1 sequence (Q96EB6 whole entry): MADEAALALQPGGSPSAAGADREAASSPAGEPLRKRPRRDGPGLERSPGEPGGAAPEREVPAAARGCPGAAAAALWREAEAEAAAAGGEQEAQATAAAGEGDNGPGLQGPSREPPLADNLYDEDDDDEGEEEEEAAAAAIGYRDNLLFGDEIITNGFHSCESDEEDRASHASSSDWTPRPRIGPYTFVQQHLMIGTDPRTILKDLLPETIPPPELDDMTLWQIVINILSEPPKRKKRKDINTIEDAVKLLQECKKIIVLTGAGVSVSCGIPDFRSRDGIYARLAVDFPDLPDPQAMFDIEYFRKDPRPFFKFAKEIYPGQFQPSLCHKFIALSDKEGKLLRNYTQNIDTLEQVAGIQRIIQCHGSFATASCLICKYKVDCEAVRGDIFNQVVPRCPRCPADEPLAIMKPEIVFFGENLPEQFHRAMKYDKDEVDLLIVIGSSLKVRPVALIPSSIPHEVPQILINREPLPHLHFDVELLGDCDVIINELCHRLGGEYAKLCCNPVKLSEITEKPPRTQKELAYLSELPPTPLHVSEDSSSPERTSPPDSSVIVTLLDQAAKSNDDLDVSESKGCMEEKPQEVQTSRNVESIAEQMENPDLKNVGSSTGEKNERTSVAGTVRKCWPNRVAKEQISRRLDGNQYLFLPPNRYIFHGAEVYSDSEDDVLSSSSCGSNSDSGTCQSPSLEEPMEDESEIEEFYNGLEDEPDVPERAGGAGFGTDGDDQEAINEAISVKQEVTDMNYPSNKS

[2] = biological target: T2, NAD-dependent protein deacetylase sirtuin-1 (Homo sapiens) (UniProt Q96EB6); test: (§1) Competitive inhibition of recombinant human His6/GST-tagged SIRT1 expressed in Escherichia coli assessed as deacetylation of H2N-HK-[epsilonN-acetyl-lysine]-LM-COOH at 4 to 8.5 uM measured after 10 mins in presence of constant beta-NAD+ and varying substrate concentration by Lineweaver-Burk plot analysis
T2 sequence (whole entry): T1 sequence (Q96EB6 whole entry)
Summary of the method: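 Inhibitor tested against varied acetyl-lysine peptide substrate H2N-HK-(Nε-acetyl-lysine)-LM-COOH. A competitive inhibition constant (Kis) and the apparent Km for this peptide were derived from the kinetic data.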

[3] = biological target: T2, NAD-dependent protein deacetylase sirtuin-1 (Homo sapiens); test: as §1, with “Non-competitive” for “Competitive”, “varying” for “constant”, “constant” for “varying”
Summary of the method: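 β-NAD⁺ was the varied co-substrate. An uncompetitive-intercept inhibition constant (Kii) and the apparent Km for β-NAD⁺ were derived from the kinetic data.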

[4] = biological target: T3, NAD-dependent protein deacetylase sirtuin-2 (Homo sapiens, UniProt Q8IXJ6); test: Inhibition of recombinant human His6-tagged SIRT2 (2 to 389 residues) expressed in Escherichia coli assessed as inhibition of H2N-HK-[epsilonN-acetyl-lysine]-LM-COOH deacetylation measured after 12 mins in presence of beta-NAD+ by RP-HPLC analysis
T3 sequence (Q8IXJ6 whole entry): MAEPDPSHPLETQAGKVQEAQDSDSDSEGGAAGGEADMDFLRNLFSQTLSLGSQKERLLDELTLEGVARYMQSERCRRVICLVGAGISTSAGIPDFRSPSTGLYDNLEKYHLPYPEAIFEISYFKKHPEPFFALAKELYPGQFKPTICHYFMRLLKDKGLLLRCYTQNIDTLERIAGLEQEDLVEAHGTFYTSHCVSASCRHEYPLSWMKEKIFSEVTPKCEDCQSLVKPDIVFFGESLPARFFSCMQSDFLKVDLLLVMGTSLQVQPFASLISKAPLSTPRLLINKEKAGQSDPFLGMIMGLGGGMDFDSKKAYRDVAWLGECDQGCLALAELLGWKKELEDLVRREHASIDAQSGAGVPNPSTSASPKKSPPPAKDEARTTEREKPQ

[5] = biological target: T4, NAD-dependent protein deacetylase sirtuin-3, mitochondrial (Homo sapiens, UniProt Q9NTG7); test: Inhibition of recombinant human His6-tagged SIRT3 (101 to 399 residues) expressed in Escherichia coli assessed as inhibition of H2N-HK-[epsilonN-acetyl-lysine]-LM-COOH deacetylation measured after 10 mins in presence of beta-NAD+ by reversed-phase C18 HPLC analysis
T4 sequence (Q9NTG7 whole entry): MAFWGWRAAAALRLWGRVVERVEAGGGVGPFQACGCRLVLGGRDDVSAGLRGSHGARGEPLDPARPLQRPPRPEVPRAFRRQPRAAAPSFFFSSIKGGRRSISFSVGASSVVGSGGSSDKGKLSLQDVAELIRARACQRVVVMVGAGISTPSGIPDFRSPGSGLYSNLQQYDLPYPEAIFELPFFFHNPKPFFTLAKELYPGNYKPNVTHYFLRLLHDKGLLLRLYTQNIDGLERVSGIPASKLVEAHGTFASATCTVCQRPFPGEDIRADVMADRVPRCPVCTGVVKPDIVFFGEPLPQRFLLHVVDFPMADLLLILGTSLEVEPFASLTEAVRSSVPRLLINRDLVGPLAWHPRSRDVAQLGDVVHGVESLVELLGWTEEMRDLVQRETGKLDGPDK

[6] = species: Homo sapiens; test: Selectivity ratio of IC50 for recombinant human His6/GST-tagged SIRT1 expressed in Escherichia coli to IC50 for recombinant human His6-tagged SIRT2 (2 to 389 residues) expressed in Escherichia coli
[7] = species: Homo sapiens; test: Selectivity ratio of IC50 for recombinant human His6/GST-tagged SIRT1 expressed in Escherichia coli to IC50 for recombinant human His6-tagged SIRT3 (101 to 399 residues) expressed in Escherichia coli
[8] = Aqueous solubility of the compound; format: physicochemical; conditions: buffer
[9] = biological target: T2, NAD-dependent protein deacetylase sirtuin-1 (Homo sapiens); test: Reversible inhibition of recombinant human His6/GST-tagged SIRT1 expressed in Escherichia coli assessed as inhibition of H2N-HK-[epsilonN-acetyl-lysine]-LM-COOH deacetylation measured after 10 mins in presence of beta-NAD+ by Dixon plot analysis

| Compound | IC50 [1] | further results |
| --- | --- | --- |
| CC(=O)NCCCC[C@H](NC(=O)[C@H](CCCCNC(=O)CSc1nc2ccccc2s1)NC(=O)[C@H](CCCCNC(C)=O)NC(C)=O)C(N)=O | 77.5 µM |  |
| CC(=O)NCCCC[C@H](NC(=O)[C@H](CCCCNC(=O)CCCCCCSc1nc2ccccc2s1)NC(=O)[C@H](CCCCNC(C)=O)NC(C)=O)C(N)=O | 30 µM |  |
| CC(=O)NCCCC[C@H](NC(=O)[C@H](CCCCNC(=O)CCCCCSc1nc2ccccc2s1)NC(=O)[C@H](CCCCNC(C)=O)NC(C)=O)C(N)=O | 12.4 µM | inhibition [2]: Active; inhibition [3]: Active; IC50 [4]: > 200 µM; IC50 [5]: > 1000 µM; Ratio IC50 [6]: > 16; Ratio IC50 [7]: > 81 |
| CC(=O)NCCCC[C@H](NC(=O)[C@H](CCCCNC(=O)CCCCCCCSc1nc2ccccc2s1)NC(=O)[C@H](CCCCNC(C)=O)NC(C)=O)C(N)=O | 5.3 µM | solubility [8]: Insoluble |
| CC(=O)NCCCC[C@H](NC(=O)[C@H](CCCCNC(=O)CCCCCSc1ccc2ccccc2c1)NC(=O)[C@H](CCCCNC(C)=O)NC(C)=O)C(N)=O | 14.6 µM |  |
| CC(=O)NCCCC[C@H](NC(=O)[C@H](CCCCNC(=O)CCCCCSc1nc2ccccc2o1)NC(=O)[C@H](CCCCNC(C)=O)NC(C)=O)C(N)=O | 133 µM |  |
| CC(=O)NCCCC[C@H](NC(=O)[C@H](CCCCNC(=O)CI)NC(=O)[C@H](CCCCNC(C)=O)NC(C)=O)C(N)=O | 39.3 µM | inhibition [9]: Active; IC50 [4]: 22.2 µM |
| CC(=O)NCCCC[C@H](NC(=O)[C@H](CCCCNC(=O)CNC(=O)CI)NC(=O)[C@H](CCCCNC(C)=O)NC(C)=O)C(N)=O | > 200 µM | inhibition [9]: Active |
| CC(=O)NCCCC[C@H](NC(=O)[C@H](CCCCNC(=O)CCCCCSc1cccc2ccccc12)NC(=O)[C@H](CCCCNC(C)=O)NC(C)=O)C(N)=O | 14.6 µM |  |
| CC(=O)NCCCC[C@H](NC(=O)[C@H](CCCCNC(=O)CCCCCSc1ncc(-c2ccccc2)s1)NC(=O)[C@H](CCCCNC(C)=O)NC(C)=O)C(N)=O | 15.4 µM |  |
| CC(=O)NCCCC[C@H](NC(=O)[C@H](CCCCNC(=O)CSc1nnc(/C=C/c2ccccc2)[nH]1)NC(=O)[C@H](CCCCNC(C)=O)NC(C)=O)C(N)=O | 150 µM |  |
| CC(=O)NCCCC[C@H](NC(=O)[C@H](CCCCNC(=O)CSCc1ccccc1)NC(=O)[C@H](CCCCNC(C)=O)NC(C)=O)C(N)=O | 171 µM |  |
| CC(=O)NCCCC[C@H](NC(=O)[C@H](CCCCNC(=O)CSc1ncc(-c2ccccc2)s1)NC(=O)[C@H](CCCCNC(C)=O)NC(C)=O)C(N)=O | 18 µM |  |

More lines, main results first:

| IC50 [1] | Compound | further results |
| --- | --- | --- |
| 57.7 µM | CC(=O)NCCCC[C@H](NC(=O)[C@H](CCCCNC(=O)CCCCCSCc1ccccc1)NC(=O)[C@H](CCCCNC(C)=O)NC(C)=O)C(N)=O |  |
| > 900 µM | CC(=O)NCCCC[C@H](NC(=O)[C@H](CCCCNC(=O)CCCCCSc1nc2c(N)ncnc2[nH]1)NC(=O)[C@H](CCCCNC(C)=O)NC(C)=O)C(N)=O |  |
| 45.8 µM | CC(=O)NCCCC[C@H](NC(=O)[C@H](CCCCNC(=O)CCCCCCCSc1nc2c(N)ncnc2[nH]1)NC(=O)[C@H](CCCCNC(C)=O)NC(C)=O)C(N)=O |  |
| 116 µM | CC(=O)NCCCC[C@H](NC(=O)[C@H](CCCCNC(=O)CNC(=O)CNC(=O)CSc1nc2ccccc2s1)NC(=O)[C@H](CCCCNC(C)=O)NC(C)=O)C(N)=O |  |
| 187 µM | CC(=O)NCCCC[C@H](NC(=O)[C@H](CCCCNC(=O)CCCCCSc1nc2ccccc2[nH]1)NC(=O)[C@H](CCCCNC(C)=O)NC(C)=O)C(N)=O |  |
| 27 µM | CC(=O)NCCCC[C@H](NC(=O)[C@H](CCCCNC(=O)CCCSc1nc2ccccc2s1)NC(=O)[C@H](CCCCNC(C)=O)NC(C)=O)C(N)=O |  |
